# ChEMBL document CHEMBL3120069, “Chemical genetics-based discovery of indole derivatives as HCV NS5B polymerase inhibitors” (Eur J Med Chem, 2014)
# How the values were obtained:
# [1] = system: Hepatitis C virus; assay: Antiviral activity against Hepatitis C virus Con1 Bart79I genotype 1b expressing YFP infected in human Huh7.5 cells assessed as NS5A S2204I mutant synthesis at 2 uM after 120 hrs by FACS analysis (reference value: 66%); assay type: functional, Hepacivirus hominis, subtype 1b Con1 Bart79I, Huh-7
# How it was run: (§1)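 Huh7.5 cells stably carrying Bart79I-YFP subgenomic replicon (G418 selection), treated with DMSO or compound. Dose series over 5 days (120 h), or 10 M with sampling at 24, 48, 72 h. Cells washed, resuspended in PBS, and NS5A-YFP-positive cells counted by FACS. EC50 and T1/2 taken from response curves.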
# [2] = Selectivity ratio of EC50 for Hepatitis C virus JFH-1 J6 genotype 2a to EC50 for Hepatitis C virus Con1 Bart79I genotype 1b expressing NS5A S2204I mutant; assay type: functional
# [3] = system: Hepatitis C virus; assay: Antiviral activity against Hepatitis C virus JFH-1 J6 genotype 2a infected in human Huh7.5 cells assessed as inhibition of viral RNA replication after 72 hrs by luciferase reporter gene assay; assay type: functional, organism-based, Hepacivirus hominis; conditions: subtype 2a JFH1 J6, Huh-7, 72 h
# [4] = system: Hepatitis C virus; assay: Antiviral activity against Hepatitis C virus JFH-1 J6 genotype 2a infected in human Huh7.5 cells assessed as inhibition of viral RNA replication at 10 uM by real time qRT-PCR analysis; assay type: functional, organism-based; conditions: Hepacivirus hominis, subtype 2a JFH1 J6, Huh-7, TDE = time-dependent effect
# How it was run: (§2)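 J6/JFH1 RNA-transfected Huh7.5 cells held at 10 µM compound for increasing periods; HCV and host GAPDH RNA measured by real-time qRT-PCR. Triplicates, mean ± SD; T1/2 for halving viral RNA from the time-response curve.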
# [5] = Selectivity index, ratio of CC50 for human Huh7.5 cells to EC50 for Hepatitis C virus JFH-1 J6 genotype 2a infected in human Huh7.5 cells; assay type: toxicity, cell-based, Huh-7; conditions: read-out: Ratio CC50/EC50
# [6] = system: Hepatitis C virus; assay: Antiviral activity against Hepatitis C virus Con1 Bart79I genotype 1b expressing YFP infected in human Huh7.5 cells assessed as NS5A S2204I mutant synthesis at 10 uM after 24 hrs by FACS analysis (reference value: 52.2%); assay type: functional, Hepacivirus hominis, subtype 1b Con1 Bart79I, Huh-7; how it was run: as §1
# [7] = system: Hepatitis C virus; assay: Antiviral activity against Hepatitis C virus Con1 Bart79I genotype 1b expressing YFP infected in human Huh7.5 cells assessed as NS5A S2204I mutant synthesis at 10 uM after 48 hrs by FACS analysis (reference value: 52.2%); assay type: functional, Hepacivirus hominis, subtype 1b Con1 Bart79I, Huh-7; how it was run: as §1
# [8] = system: Hepatitis C virus; assay: Antiviral activity against Hepatitis C virus Con1 Bart79I genotype 1b infected in human Huh7.5 cells assessed as inhibition of NS5A S2204I mutant synthesis at 10 uM by Western blot analysis; assay type: functional, organism-based; conditions: Hepacivirus hominis, subtype 1b Con1 Bart79I, Huh-7, TDE = time-dependent effect
# How it was run: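 Bart79I replicon Huh7.5 cells, 1.5×10⁵/well, treated with DMSO or compound. Dose series for 5 days (120 h), or 10 M for 24, 48, 72 h. Lysed in RIPA with protease inhibitors and protein quantified by Bradford. NS5A and β-actin measured by Western blot, with NS5A normalized to β-actin. EC50 and T1/2 taken from response curves.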
# [9] = Ratio of antiviral activity against Hepatitis C virus Con1 Bart79I genotype 1b expressing NS5A S2204I mutant infected in human Huh7.5 cells assessed as time required for reducing viral RNA level by half to antiviral activity against Hepatitis C virus JFH-1 J6 genotype 2a infected in human Huh7.5 cells assessed as time required for reducing viral RNA level by half; assay type: functional, Huh-7
# [10] = system: Hepatitis C virus; assay: Antiviral activity against Hepatitis C virus Con1 Bart79I genotype 1b expressing NS5A S2204I mutant infected in human Huh7.5 cells assessed as inhibition of viral RNA replication after 72 hrs by real time qRT-PCR analysis; assay type: functional, organism-based; conditions: subtype 1b Con1 Bart79I
# How it was run: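 Huh7.5 cells stably carrying Bart79I genotype 1b subgenomic replicon (G418 750 mg/ml selection, 3 weeks), 3×10⁵ cells/well with DMSO or compound. Dose series over 72 h, or 10 M for increasing periods. Viral and host GAPDH RNA measured by real-time qRT-PCR. EC50 and T1/2 taken from response curves of triplicate experiments.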
# [11] = system: Hepatitis C virus; assay: Antiviral activity against Hepatitis C virus JFH-1 J6 genotype 2a infected in human Huh7.5 cells assessed as inhibition of viral RNA replication after 72 hrs by real time qRT-PCR analysis; assay type: functional, organism-based
# [12] = system: Hepatitis C virus; assay: Antiviral activity against Hepatitis C virus Con1 Bart79I genotype 1b expressing YFP infected in human Huh7.5 cells assessed as inhibition of NS5A S2204I mutant synthesis at 10 uM by FACS analysis; assay type: functional, organism-based; conditions: Hepacivirus hominis, subtype 1b Con1 Bart79I, Huh-7, TDE = time-dependent effect; how it was run: as §1
# [13] = system: Hepatitis C virus; assay: Antiviral activity against Hepatitis C virus Con1 Bart79I genotype 1b expressing YFP infected in human Huh7.5 cells assessed as NS5A S2204I mutant synthesis at 5 uM after 120 hrs by FACS analysis (reference value: 66%); assay type: functional, Hepacivirus hominis, subtype 1b Con1 Bart79I, Huh-7; how it was run: as §1
# [14] = system: Hepatitis C virus; assay: Antiviral activity against Hepatitis C virus JFH-1 J6 genotype 2a infected in human Huh7.5 cells assessed as time required for reducing viral RNA level by half at 10 uM by luciferase reporter gene assay; assay type: functional, organism-based; conditions: Hepacivirus hominis, subtype 2a JFH1 J6, Huh-7
# How it was run: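 Rluc-J6/JFH1 RNA-transfected Huh7.5 cells given 10 µM compound; renilla luciferase and cell viability measured at 24, 48, 72 h. T1/2 for halving replication taken from the time-response curve.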
# [15] = Inhibition of recombinant HCV N-terminal hexahistidine-tagged NS5B Cdelta21 RdRp expressed in Escherichia coli assessed as incorporation of [alpha-32P]-UTP in RNA after 2 hrs by autoradiographic analysis; parameters: species or system Hepacivirus hominis
# How it was run: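 N-terminal His6-tagged recombinant HCV NS5B from E. coli, primer-dependent elongation with poly(A) template (1 µg) and oligo(U)20 (10 pmol). Buffer: 50 mM Tris-HCl pH 7.5, 50 mM NaCl, 100 mM K glutamate, 2 mM MgCl2, 1 mM DTT, RNase inhibitor, UTP plus [α-³²P]UTP. Increasing compound concentrations; IC50 from dose-response curve.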
# [16] = system: Hepatitis C virus; assay: Antiviral activity against Hepatitis C virus Con1 Bart79I genotype 1b expressing YFP/NS5A S2204I mutant infected in human Huh7.5 cells assessed as inhibition of viral RNA replication after 72 hrs by real time qRT-PCR analysis; conditions: subtype 1b Con1 Bart79I, Huh-7, 72 h
# [17] = system: Hepatitis C virus; assay: Antiviral activity against Hepatitis C virus Con1 Bart79I genotype 1b expressing YFP infected in human Huh7.5 cells assessed as time required for reducing viral core level by half at 10 uM by FACS analysis; assay type: functional, organism-based; conditions: Hepacivirus hominis, subtype 1b Con1 Bart79I, Huh-7, in the assay text read “viral NS5A-YFP level” for “viral core level”
# How it was run: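 Huh7.5 cells stably carrying Bart79I-YFP subgenomic replicon (G418 750 mg/ml selection), exposed to compound at 10 µM; cells harvested at 24, 48, 72 h, washed, resuspended in PBS, NS5A-YFP-positive cell percentage read by FACS. T1/2 taken from the time-response curve.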
# [18] = system: Hepatitis C virus; assay: Antiviral activity against Hepatitis C virus JFH-1 J6 genotype 2a infected in human Huh7.5 cells assessed as time required for reducing viral RNA level by half at 10 uM by real time qRT-PCR analysis; assay type: functional, organism-based; conditions: Hepacivirus hominis, subtype 2a JFH1 J6, Huh-7; how it was run: as §2
smiles,measurement,setting,value
C/C(=C\c1c[nH]c2ccc(C#N)cc12)C(=O)Nc1ccc(C(C)(C)C)cc1,Activity,[1],4.2%
same,Ratio EC50,[2],3.2
same,EC50,[3],1.1 µM
same,EC90,[3],2.1 µM
same,inhibition,[4],tde
same,selectivity ratio,[5],56.9
same,Activity,[6],32.2%
same,Activity,[7],11.8%
same,inhibition,[8],tde
same,Ratio,[9],1.8
same,inhibition,"[10]; Hepacivirus hominis, Huh-7",Dose-dependent effect
same,EC50,"[10]; Huh-7, 72 h",0.6 µM
same,inhibition,"[11]; Hepacivirus hominis, subtype 2a JFH1 J6, Huh-7",Dose-dependent effect
same,EC50,"[11]; subtype 2a JFH1 J6, Huh-7, 72 h",1.9 µM
same,inhibition,[12],tde
same,Activity,[13],0.7%
same,T1/2,[14],16.4 h
same,IC50,[15],0.292 µM
same,EC50,[16],4.77 µM
same,T1/2,[17],31.8 h
same,T1/2,[18],17.2 h
